# Tests used:
# Type in all cases: functional
# [1] = test system: NCI-H226; test: Growth inhibition of human NCI-H226 cells at 10 uM after 48 hrs by sulforhodamine B assay relative to control; conditions: NCI-H226, 48 h, read-out: GI
# Method in brief: (§1)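 NCI-60 human cancer cell line screen, single-dose pass: cells exposed to 10 μM for 48 h. Cellular protein content read out by sulforhodamine B staining, and growth inhibition expressed relative to untreated control.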
# [2] = test system: HCT-15; test: Growth inhibition of human HCT15 cells at 10 uM after 48 hrs by sulforhodamine B assay relative to control; conditions: HCT-15, 48 h, read-out: GI
# Method in brief: (§2)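 NCI-60 single-dose screen at 10 μM for 48 h. Percent growth inhibition was measured by sulforhodamine B staining of cellular protein.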
# [3] = test system: MCF7; test: Growth inhibition of human MCF7 cells after 48 hrs by SRB assay; conditions: MCF7, 48 h
# Method in brief: (§3)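 In-house assay. Cells were seeded into 96-well plates at a density for exponential growth and treated with a concentration range for 48 h. They were then fixed in 10% (w/v) TCA and stained with sulforhodamine B. The 50% growth-inhibitory concentration relative to control cells was calculated as the mean of three repeats ± standard deviation.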
# [4] = test system: PC-3; test: Growth inhibition of human PC3 cells at 10 uM after 48 hrs by sulforhodamine B assay relative to control; conditions: PC-3, 48 h, read-out: GI; method in brief: as §1
# [5] = test system: MDA-MB-435; test: Growth inhibition of human MDA-MB-435 cells after 48 hrs by sulforhodamine B assay; conditions: MDA-MB-435, 48 h
# Method in brief: (§4)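 NCI-60 panel screen. Cells were exposed for 48 h at five concentrations between 10 nM and 100 μM. Cellular protein was read by sulforhodamine B staining, and GI50 and total growth inhibition (TGI) concentrations were derived.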
# [6] = test system: MOLT-4; test: Growth inhibition of human MOLT4 cells after 48 hrs by sulforhodamine B assay; conditions: MOLT-4, 48 h
# Method in brief: (§5)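 NCI-60 panel follow-up: five concentrations from 10 nM to 100 μM, 48 h exposure. Growth read by sulforhodamine B protein staining. GI50 derived from the concentration-response, with the concentration for total growth inhibition (TGI) also recorded when below 100 μM.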
# [7] = test system: HCT-116; test: Growth inhibition of human HCT116 cells at 10 uM after 48 hrs by sulforhodamine B assay relative to control; conditions: HCT-116, 48 h, read-out: GI; method in brief: as §2
# [8] = test system: MDA-MB-468; test: Growth inhibition of human MDA-MB-468 cells at 10 uM after 48 hrs by sulforhodamine B assay relative to control; conditions: MDA-MB-468, 48 h, read-out: GI; method in brief: as §1
# [9] = test system: M14; test: Growth inhibition of human M14 cells at 10 uM after 48 hrs by sulforhodamine B assay relative to control; conditions: M14, 48 h, read-out: GI; method in brief: as §2
# [10] = test system: ACHN; test: Growth inhibition of human ACHN cells after 48 hrs by sulforhodamine B assay; method in brief: as §4
# [11] = test system: SNB-19; test: Growth inhibition of human SNB19 cells at 10 uM after 48 hrs by sulforhodamine B assay relative to control; conditions: SNB-19, 48 h, read-out: GI; method in brief: as §1
# [12] = test system: HOP-92; test: Growth inhibition of human HOP92 cells at 10 uM after 48 hrs by sulforhodamine B assay relative to control; conditions: HOP-92, 48 h, read-out: GI; method in brief: as §2
# [13] = test system: UO-31; test: Growth inhibition of human UO31 cells after 48 hrs by sulforhodamine B assay; conditions: UO-31, 48 h
# Method in brief: (§6)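 NCI-60 panel cells treated at five concentrations from 10 nM to 100 μM for 48 h. Read-out by sulforhodamine B protein stain. GI50 and total growth inhibition (TGI, if below 100 μM) taken from the concentration-response data.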
# [14] = test system: CCRF-CEM; test: Growth inhibition of human CCRF-CEM cells after 48 hrs by sulforhodamine B assay; method in brief: as §4
# [15] = test system: MDA-MB-435; test: Growth inhibition of human MDA-MB-435 cells at 10 uM after 48 hrs by sulforhodamine B assay relative to control; conditions: MDA-MB-435, 48 h, read-out: GI; method in brief: as §1
# [16] = test system: SK-MEL-28; test: Growth inhibition of human SK-MEL-28 cells at 10 uM after 48 hrs by sulforhodamine B assay relative to control; conditions: SK-MEL-28, 48 h, read-out: GI; method in brief: as §1
# [17] = test system: NCI-H322M; test: Growth inhibition of human NCI-H322M cells after 48 hrs by sulforhodamine B assay; method in brief: as §5
# [18] = test system: UO-31; test: Growth inhibition of human UO31 cells at 10 uM after 48 hrs by sulforhodamine B assay relative to control; conditions: UO-31, 48 h, read-out: GI
# Method in brief: (§7)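 NCI-60 human cancer cell line screen, single dose of 10 μM for 48 h. Cellular protein content read by sulforhodamine B staining; growth inhibition expressed relative to untreated control.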
# [19] = test system: HCT-15; test: Growth inhibition of human HCT15 cells after 48 hrs by sulforhodamine B assay; conditions: HCT-15, 48 h; method in brief: as §4
# [20] = test system: A498; test: Growth inhibition of human A498 cells after 48 hrs by SRB assay; conditions: A498, 48 h; method in brief: as §3
# [21] = test system: SW-620; test: Growth inhibition of human SW620 cells at 10 uM after 48 hrs by sulforhodamine B assay relative to control; conditions: SW-620, 48 h, read-out: GI; method in brief: as §7
# [22] = test system: SNB-75; test: Growth inhibition of human SNB75 cells after 48 hrs by sulforhodamine B assay; conditions: SNB-75, 48 h; method in brief: as §5
# [23] = test system: SF-295; test: Growth inhibition of human SF295 cells at 10 uM after 48 hrs by sulforhodamine B assay relative to control; conditions: SF-295, 48 h, read-out: GI; method in brief: as §1
# [24] = test system: SW-620; test: Growth inhibition of human SW620 cells after 48 hrs by sulforhodamine B assay; conditions: SW-620, 48 h; method in brief: as §6
# [25] = test system: SF-539; test: Growth inhibition of human SF539 cells at 10 uM after 48 hrs by sulforhodamine B assay relative to control; conditions: SF-539, 48 h, read-out: GI; method in brief: as §1
# [26] = test system: RPMI-8226; test: Growth inhibition of human RPMI8226 cells after 48 hrs by sulforhodamine B assay; conditions: RPMI-8226, 48 h; method in brief: as §5
# [27] = test system: T47D; test: Growth inhibition of human T47D cells after 48 hrs by sulforhodamine B assay; method in brief: as §6
# [28] = test system: SK-MEL-28; test: Growth inhibition of human SK-MEL-28 cells after 48 hrs by sulforhodamine B assay; conditions: SK-MEL-28, 48 h; method in brief: as §5
# [29] = test system: CCRF-CEM; test: Growth inhibition of human CCRF-CEM cells at 10 uM after 48 hrs by sulforhodamine B assay relative to control; conditions: read-out: GI; method in brief: as §2
# [30] = test system: Malme-3M; test: Growth inhibition of human MALME-3M cells at 10 uM after 48 hrs by sulforhodamine B assay relative to control; conditions: read-out: GI; method in brief: as §2
# [31] = test system: CAKI-1; test: Growth inhibition of human CAKI-1 cells at 10 uM after 48 hrs by sulforhodamine B assay relative to control; conditions: CAKI-1, 48 h, read-out: GI; method in brief: as §2
# [32] = test system: UACC-62; test: Growth inhibition of human UACC62 cells at 10 uM after 48 hrs by sulforhodamine B assay relative to control; conditions: UACC-62, 48 h, read-out: GI; method in brief: as §7
# [33] = test system: SK-MEL-2; test: Growth inhibition of human SK-MEL-2 cells at 10 uM after 48 hrs by sulforhodamine B assay relative to control; conditions: SK-MEL-2, 48 h, read-out: GI; method in brief: as §1
Structure (SMILES),inhibition of growth at 10 µM [1],inhibition of growth at 10 µM [2],GI50 [3],inhibition of growth at 10 µM [4],GI50 [5],GI50 [6],inhibition of growth at 10 µM [7],inhibition of growth at 10 µM [8],inhibition of growth at 10 µM [9],GI50 [10],inhibition of growth at 10 µM [11],inhibition of growth at 10 µM [12],GI50 [13],GI50 [14],inhibition of growth at 10 µM [15],inhibition of growth at 10 µM [16],GI50 [17],inhibition of growth at 10 µM [18],GI50 [19],GI50 [20],other results
COc1ccccc1S(=O)(=O)Nc1ccc2c(c1)CN(C)C(=O)N2,37%,59.2%,1.5 µM,64.7%,2.6 µM,10.5 µM,50.3%,78.9%,52.2%,7.8 µM,45.9%,97.6%,1.1 µM,7.8 µM,65.8%,51.1%,6 µM,89.8%,3.2 µM,1.8 µM,TGI [20]: 6 µM; inhibition of growth at 10 µM [21]: 40.6%; GI50 [22]: 0.4 µM; inhibition of growth at 10 µM [23]: 94.7%; GI50 [24]: 12 µM; inhibition of growth at 10 µM [25]: 49.9%; GI50 [26]: 2.2 µM; GI50 [27]: 3.7 µM; GI50 [28]: 6.2 µM; inhibition of growth at 10 µM [29]: 51.1%; inhibition of growth at 10 µM [30]: 67.8%; inhibition of growth at 10 µM [31]: 78.8%; inhibition of growth at 10 µM [32]: 70.7%; inhibition of growth at 10 µM [33]: 52.4%
Cc1noc(C)c1-c1cc(O)cc(C(O)c2ccccc2)c1 (stereo not given),34.5%,63.3%,1.25 to 1.7 µM,51.6%,3.48 µM,17.9 µM,42%,75.1%,44%,4.76 µM,47.3%,74.4%,4.58 µM,14.8 µM,56.1%,38.8%,8.41 µM,83.1%,3.52 µM,1.58 to 2.6 µM,TGI [6]: 80.7 µM; TGI [20]: 20.3 µM; inhibition of growth at 10 µM [21]: 27.9%; GI50 [22]: 0.423 µM; inhibition of growth at 10 µM [23]: 57.5%; GI50 [24]: 24.5 µM; inhibition of growth at 10 µM [25]: 37.5%; GI50 [26]: 1.94 µM; TGI [26]: 9.7 µM; GI50 [27]: 7.7 µM; GI50 [28]: 9.15 µM; inhibition of growth at 10 µM [29]: 53.3%; inhibition of growth at 10 µM [30]: 40%; inhibition of growth at 10 µM [31]: 76.2%; inhibition of growth at 10 µM [32]: 68.5%; inhibition of growth at 10 µM [33]: 39.6%
